Data: publication PMC10213863 (Cell Reports Medicine, 2023)

Test system: NZB/W F1 mice
Test: NZB/W F1 model repeated at a different site, therapeutic twice-daily oral dosing
Type: in vivo, mouse
Summary of the method: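 This repeat NZB/W F1 study had three differences. Mice were included at dipstick proteinuria score 2 (0.3–1 mg/mL), proteinuria was scored by dipstick, and test compound was given orally b.i.d. rather than in food. Kidney IgM and IgG deposits were quantified as positively stained area over total section area on ten sections per mouse, then averaged.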

[1] = therapeutic b.i.d. p.o. after robust proteinuria

Cc1cc(N2CCc3c(c(C)nn3CC34CCC(NC(=O)[C@@H]5COCCN5)(CC3)CC4)C2)c2cnn(C)c2n1 [MHV370, (S)-N-(4-((5-(1,6-dimethyl-1H-pyrazolo[3,4-b]pyridin-4-yl)-3-methyl-4,5,6,7-tetrahydro-1H-pyrazolo[4,3-c]pyridin-1-yl)methyl)bicyclo[2.2.2]octan-1-yl)morpholine-3-carboxamide]
IgM and IgG deposition in kidneys (histology) (therapeutic b.i.d. p.o.): substantially reduced
proteinuria (dipstick score) [1]: reduced proteinuria
survival [1]: increased survival
